Paper PMC3673019 (Biochemistry, 2012)
Entries after “also recorded” stand apart in the source; their conditions may differ. Read-outs that look alike come from different tables or passages of the source.

How the values were obtained:
eEF-2K [1] = target: T1, eEF-2K (Homo sapiens, UniProt O00418); format: biochemical
eEF-2K [2] = settings: cited from earlier work
eEF-2K [3] = target: T1, eEF-2K; test: Dose-response inhibition of Pep-S phosphorylation by NH125; format: biochemical; settings: in the presence of 0.1% triton X-100
TRPM7 = target: T2, TRPM7 (Homo sapiens, UniProt Q96QT4); test: Dose-response inhibition assay against TRPM7; format: biochemical; settings: 25 nM TRPM7, 500 µM ATP (data not shown)
T2 sequence (Q96QT4 1551-1830): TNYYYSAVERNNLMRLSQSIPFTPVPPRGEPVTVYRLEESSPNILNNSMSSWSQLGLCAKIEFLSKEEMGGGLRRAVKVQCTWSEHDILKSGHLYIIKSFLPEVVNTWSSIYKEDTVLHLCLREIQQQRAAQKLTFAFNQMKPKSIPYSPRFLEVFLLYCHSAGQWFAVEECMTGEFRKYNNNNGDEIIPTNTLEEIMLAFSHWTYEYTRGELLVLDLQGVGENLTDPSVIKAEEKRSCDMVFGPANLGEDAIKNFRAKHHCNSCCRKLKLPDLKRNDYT

ERK2 = ERK2 (Homo sapiens, UniProt P28482); test: Dose-response inhibition assay against ERK2; format: biochemical
Sequence of ERK2 (P28482 whole entry, species assumed): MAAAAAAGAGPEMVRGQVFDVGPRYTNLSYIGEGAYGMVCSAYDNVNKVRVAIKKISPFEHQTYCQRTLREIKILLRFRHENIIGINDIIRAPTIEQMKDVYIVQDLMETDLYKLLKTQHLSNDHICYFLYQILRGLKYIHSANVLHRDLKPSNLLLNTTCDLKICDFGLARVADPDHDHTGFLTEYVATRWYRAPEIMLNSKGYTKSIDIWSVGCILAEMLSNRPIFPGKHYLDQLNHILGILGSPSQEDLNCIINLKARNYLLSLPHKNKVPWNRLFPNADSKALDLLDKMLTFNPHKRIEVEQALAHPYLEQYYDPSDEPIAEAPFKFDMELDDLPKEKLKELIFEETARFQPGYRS
Summary of the method: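 Radiometric kinase assay: 2 nM ERK2, 500 µM [γ-32P]-ATP, 20 µM Ets1 substrate, test compound 0–500 µM. IC50 and Hill coefficient came from a dose-response equation fit.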

eEF-2K [4] = target: T1, eEF-2K; test: Phosphorylation of wheat germ EF2 by eEF-2K in vitro; format: biochemical
[5] = tested on: MDA-MB-231 breast cancer cells; test: Western blot of phospho-eEF2; format: cell-based; settings: 4 µM NH125, 0–12 h
A549 lung cancer cells = test: Western blot of phospho-eEF2; format: cell-based; settings: 4 µM NH125, 0–12 h
HEK-293T cells = test: Western blot of phospho-eEF2; format: cell-based; settings: 4 µM NH125, 0–12 h
GST-eEF-2K = settings: in vitro kinase assay; cited from earlier work
cancer cell lines = settings: read-out: EC50, decrease of viability; a number of cancer cell lines; cited from earlier work
C6 glioma cells = settings: 1 µM NH125, 12 hours; cited from earlier work
[6] = tested on: human microvascular endothelial cells (HMVECs); settings: 200 nM NH125, 2 hour pre-incubation; cited from earlier work
[7] = tested on: eEF2 phosphorylation in the hippocampus; settings: 5 mg/kg, 30 minutes, mice; cited from earlier work
[8] = tested on: H1299, PC3, HeLa, H460 and C6 cell lines; settings: NH125 for 6 hours; cited from earlier work
[9] = cited from earlier work
[10] = varied ATP 12.5–125 µM, fixed Pep-S 50 µM

T1 sequence (O00418 whole entry): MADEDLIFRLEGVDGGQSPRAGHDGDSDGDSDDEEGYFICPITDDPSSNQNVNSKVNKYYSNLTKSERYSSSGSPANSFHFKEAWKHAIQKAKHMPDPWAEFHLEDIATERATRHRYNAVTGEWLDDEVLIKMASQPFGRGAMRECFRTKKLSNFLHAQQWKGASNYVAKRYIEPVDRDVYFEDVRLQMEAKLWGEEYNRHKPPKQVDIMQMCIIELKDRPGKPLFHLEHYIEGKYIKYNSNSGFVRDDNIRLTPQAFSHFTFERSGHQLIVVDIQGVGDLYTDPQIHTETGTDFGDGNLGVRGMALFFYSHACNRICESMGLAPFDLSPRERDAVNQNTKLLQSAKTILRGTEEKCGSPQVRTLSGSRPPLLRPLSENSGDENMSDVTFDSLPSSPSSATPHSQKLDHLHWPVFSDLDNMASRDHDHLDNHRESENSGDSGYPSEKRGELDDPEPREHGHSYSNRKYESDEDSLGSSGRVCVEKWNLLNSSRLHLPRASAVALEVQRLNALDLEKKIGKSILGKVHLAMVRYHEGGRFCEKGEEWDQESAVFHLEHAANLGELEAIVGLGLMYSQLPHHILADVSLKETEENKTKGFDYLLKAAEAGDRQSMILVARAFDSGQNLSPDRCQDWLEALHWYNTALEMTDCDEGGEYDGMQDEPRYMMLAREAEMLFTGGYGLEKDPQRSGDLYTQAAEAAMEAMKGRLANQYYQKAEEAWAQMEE

Nc1ncnc2c1ncn2[C@@H]1O[C@H](COP(=O)(O)OP(=O)(O)OP(=O)(O)O)[C@@H](O)[C@H]1O [ATP, adenosine triphosphate]
Kd (eEF-2K [1]): 16.2 ± 6.9 µM

CC(=O)c1c(O)c(C)c(O)c(Cc2c(O)c3c(c(C(=O)/C=C/c4ccccc4)c2O)OC(C)(C)C=C3)c1O [Rottlerin, rottlerin]
kinase selectivity (eEF-2K [2]): nonspecific inhibitor of multiple protein kinases

CCCCCCCCCCCCCCCC[n+]1ccn(Cc2ccccc2)c1C.[I-] [NH125, 1-benzyl-3-cetyl-2-methylimidazolium iodide]
Hill coefficient (eEF-2K [3]): 1.0 ± 0.28
Hill coefficient (TRPM7): 1.6
IC50 (ERK2): 70 µM
Hill coefficient (ERK2; 2 nM ERK2, 500 µM ATP (data not shown)): 3.6
effect on the rate of phosphorylation of wheat germ eEF2 (eEF-2K [4]; NH125 0–5 µM, 1 µM eEF2, 7.5 µM ATP, 10 nM eEF-2K): no detectable effect; also recorded: failed to inhibit
effect on phosphorylation of wheat germ eEF2 (eEF-2K [4]; NH125 12.5 – 50 µM (Figure S3)): inhibition is observed
levels of eEF-2K and eEF-2 [5]: increase
phospho-eEF2 (Thr-56) level ([5]; versus DMSO): No sign of decrease; also recorded: increased; also recorded: no inhibition was observed; also recorded: did not inhibit
levels of eEF-2K and eEF-2 (A549 lung cancer cells): increase
phospho-eEF2 (Thr-56) level (A549 lung cancer cells; versus DMSO): No sign of decrease; also recorded: increased; also recorded: no inhibition was observed; also recorded: did not inhibit
levels of eEF-2K and eEF-2 (HEK-293T cells): increase
phospho-eEF2 (Thr-56) level (HEK-293T cells; versus DMSO): No sign of decrease; also recorded: increased; also recorded: no inhibition was observed; also recorded: did not inhibit
IC50 (GST-eEF-2K): 0.06 µM
EC50 (cancer cell lines): 1 to 5 µM
phosphorylation of eEF2 (C6 glioma cells): strongly inhibits
resveratrol-induced eEF2 phosphorylation [6]: inhibition
eEF2 phosphorylation in the hippocampus [7]: observable decrease
phosphorylation of eEF-2 [8]: induction; also recorded: induce phosphorylation

Nc1ncnc2c1ncn2[C@@H]1O[C@H](COP(=O)(O)OP(=O)(O)O)[C@@H](O)[C@H]1O [ADP, adenosine diphosphate]
Mechanism of inhibition (eEF-2K [1]; [10]): Competitive ^d
Mechanism of inhibition (eEF-2K [1]; varied Pep-S, fixed ATP 50 µM): Mixed ^g

O=C1OC(c2cc(I)c(O)c(I)c2)(c2c(I)cc(O)cc2I)c2ccccc21 (stereo not shown) [tetraiodophenolphthalein]
diameter of aggregates [9]: approximately 150 nm

Ac-RKKYKFNEDAERRRFL-NH2 [Pep-I]
Mechanism of inhibition (eEF-2K [1]; [10]): Mixed ^g
Mechanism of inhibition (eEF-2K [1]; varied Pep-S, fixed ATP 50 µM): Competitive ^d
